Paper PMC7032146 (Asian Journal of Pharmaceutical Sciences, 2018)

What was measured:
B16F10 cells = experiment: Cellular uptake of NR-loaded micelles; format: cell-based; details: B16F10, flow cytometry, 1 h and 4 h
L929 cells = experiment: Cellular uptake of NR-loaded micelles; format: cell-based
Outline: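 L929 cells (CD44-negative) grown 24 h in DMEM with 10% FBS, then medium replaced with free fluorescent marker NR or micelles loaded with NR at 0.2% drug loading. Incubated at 37 °C for 1, 4 and 8 h, washed thrice with PBS, and viewed by fluorescent inverted microscope. For flow cytometry at 1 and 4 h, cells were PBS-washed, trypsinised, resuspended in PBS, and read at 560/620 nm.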

CCN(CC)c1ccc2nc3c4ccccc4c(=O)cc-3oc2c1 [free NR, nile red]
Intracellular NR concentrations, order (B16F10 cells): HA-SS-ATRA21/NR micelles > HA-ATRA20/NR micelles > free NR > HA-SS-ATRA21/NR micelles treated with free-HA | Fluorescence intensity of NR (cellular uptake) (L929 cells; L929 (CD44-negative), fluorescent inverted microscope): highest | Fluorescence intensity of NR (cellular uptake) (L929 cells; L929, flow cytometry, 1 h and 4 h): highest
